Measured values reported in ChEMBL document CHEMBL1155396, “The synthesis and angiotensin converting enzyme (ACE) inhibitory activity of chalcones and their pyrazole derivatives” (Bioorg Med Chem Lett, 2010).

How the values were obtained:
[1] = biological target: T1, Angiotensin-converting enzyme (Oryctolagus cuniculus, UniProt P12822); experiment: (§1) Inhibition of ACE in rabbit lung assessed as decrease in dansylglycine concentration after 5 mins by HPLC analysis
T1 sequence (P12822 whole entry): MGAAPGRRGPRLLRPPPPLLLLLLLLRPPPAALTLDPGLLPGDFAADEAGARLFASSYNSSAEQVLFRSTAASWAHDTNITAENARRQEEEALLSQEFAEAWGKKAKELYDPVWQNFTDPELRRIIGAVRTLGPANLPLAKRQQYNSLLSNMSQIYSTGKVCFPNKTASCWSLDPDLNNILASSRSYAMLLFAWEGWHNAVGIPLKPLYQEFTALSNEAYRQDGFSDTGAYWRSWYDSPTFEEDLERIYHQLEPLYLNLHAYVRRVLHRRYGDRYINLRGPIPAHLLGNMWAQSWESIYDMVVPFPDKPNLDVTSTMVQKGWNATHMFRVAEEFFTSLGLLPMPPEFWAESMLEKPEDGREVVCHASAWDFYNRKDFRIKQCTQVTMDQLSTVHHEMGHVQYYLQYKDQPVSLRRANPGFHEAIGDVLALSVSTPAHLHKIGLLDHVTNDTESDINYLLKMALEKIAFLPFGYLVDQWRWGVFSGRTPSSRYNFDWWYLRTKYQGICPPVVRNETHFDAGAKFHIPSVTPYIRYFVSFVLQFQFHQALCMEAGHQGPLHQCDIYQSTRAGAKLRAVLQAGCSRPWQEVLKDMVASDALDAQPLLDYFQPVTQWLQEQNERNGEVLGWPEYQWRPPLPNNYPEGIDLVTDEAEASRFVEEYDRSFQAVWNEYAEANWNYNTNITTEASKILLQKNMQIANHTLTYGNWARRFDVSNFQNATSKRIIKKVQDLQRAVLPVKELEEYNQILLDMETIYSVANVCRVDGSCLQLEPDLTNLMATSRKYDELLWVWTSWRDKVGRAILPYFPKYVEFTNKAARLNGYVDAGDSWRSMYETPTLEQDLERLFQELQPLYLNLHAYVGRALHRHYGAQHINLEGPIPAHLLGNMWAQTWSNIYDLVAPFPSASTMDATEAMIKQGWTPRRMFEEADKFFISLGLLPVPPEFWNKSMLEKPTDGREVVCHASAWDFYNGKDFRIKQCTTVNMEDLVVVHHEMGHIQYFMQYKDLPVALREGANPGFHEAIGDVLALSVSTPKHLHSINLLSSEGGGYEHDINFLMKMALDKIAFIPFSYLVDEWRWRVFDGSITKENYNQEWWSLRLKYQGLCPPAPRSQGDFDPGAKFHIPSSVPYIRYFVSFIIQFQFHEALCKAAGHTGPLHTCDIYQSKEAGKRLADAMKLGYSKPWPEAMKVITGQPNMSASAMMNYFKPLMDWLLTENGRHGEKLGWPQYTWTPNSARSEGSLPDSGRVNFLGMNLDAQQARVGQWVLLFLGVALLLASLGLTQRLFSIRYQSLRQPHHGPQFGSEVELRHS
Outline: (§2)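 Rabbit lung ACE, pre-incubated 5 min at 37 °C with compound dissolved in HEPES assay buffer. Reaction started with substrate dansyltriglycine (7.86 mM) plus internal standard dansyl-L-glutamine (0.353 mM), both in the added combined solution. Incubation time was set from a calibration curve. Dansylglycine was quantified by reversed-phase HPLC with UV detection, using isocratic 10 mM NaH₂PO₄ (pH 7)/acetonitrile 88:12. Percent inhibition was taken versus control, with IC50 by nonlinear regression; means of three experiments.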

[2] = biological target: T2, Angiotensin-converting enzyme (Oryctolagus cuniculus) (UniProt P12822); experiment: as §1; outline: as §2
T2 sequence (whole entry): T1 sequence (P12822 whole entry)

Structure (SMILES) | IC50 [1] | inhibition [2]
COc1ccc(C2C[C-](c3cc(OC)c(OC)c(OC)c3)N=[N+]2C)cc1[N+](=O)[O-] (centres undefined) | 213 µM | –
COc1ccc(C2CC(c3cc(OC)c(OC)c(OC)c3)=NN2C)cc1F (centres undefined) | 770 µM | –
COc1cc(C(=O)/C=C/c2ccccc2)cc(OC)c1OC | 338 µM | Dose-dependent effect
COc1cccc(C2CC(c3cc(OC)c(OC)c(OC)c3)=NN2C)c1 (centres undefined) | 889 µM | –
COc1ccc(/C=C/C(=O)c2cc(OC)c(OC)c(OC)c2)cc1 | 574 µM | –
COc1ccc(C2CC(c3cc(OC)c(OC)c(OC)c3)=NN2C)cc1N (centres undefined) | 749 µM | –
COc1cccc(/C=C/C(=O)c2cc(OC)c(OC)c(OC)c2)c1 | 622 µM | –
O=c1cc(-c2ccc(O)c(O)c2)oc2cc(O)cc(O)c12 [LUTEOLIN] | 290 µM | –
COc1ccc(/C=C/C(=O)c2cc(OC)c(OC)c(OC)c2)cc1N | 219 µM | Dose-dependent effect
O=c1cc(-c2ccc(O)cc2)oc2cc(O)cc(O)c12 [APIGENIN] | 280 µM | –
COc1cc(C2=NN(C)C(c3ccccc3)C2)cc(OC)c1OC (centres undefined) | 805 µM | –
COc1ccc(C2CC(c3cc(OC)c(OC)c(OC)c3)=NN2C)cc1 (centres undefined) | 435 µM | Dose-dependent effect

Second part, the compound after the results:

IC50 [1] | inhibition [2] | Structure (SMILES)
280 µM | – | O=c1cc(-c2ccc(O)c(O)c2)oc2cc(O[C@@H]3O[C@H](CO)[C@@H](O)[C@H](O)[C@H]3O)cc(O)c12 [GALUTEOLIN]
516 µM | – | COc1ccc(/C=C/C(=O)c2cc(OC)c(OC)c(OC)c2)cc1[N+](=O)[O-]
246 µM | Dose-dependent effect | COc1cc(/C=C/C(=O)c2cc(OC)c(OC)c(OC)c2)ccc1O
552 µM | – | COc1cc(C(=O)/C=C/c2ccc([N+](=O)[O-])c(O)c2)cc(OC)c1OC
260 µM | – | O=c1c(O[C@@H]2O[C@H](CO)[C@H](O)[C@H](O)[C@H]2O)c(-c2ccc(O)cc2)oc2cc(O)cc(O)c12 [TRIFOLIN]
225 µM | Dose-dependent effect | COc1ccc(/C=C/C(=O)c2cc(OC)c(OC)c(OC)c2)cc1O
200 µM | – | O=C(O)[C@H]1O[C@@H](Oc2c(-c3ccc(O)c(O)c3)oc3cc(O)cc(O)c3c2=O)[C@H](O)[C@@H](O)[C@@H]1O [QUERCETIN GLUCURONIDE]
599 µM | – | COc1cc([C-]2CC(c3ccc([N+](=O)[O-])c(O)c3)[N+](C)=N2)cc(OC)c1OC (centres undefined)
762 µM | – | COc1ccc(C2CC(c3cc(OC)c(OC)c(OC)c3)=NN2C)cc1O (centres undefined)
570 µM | – | COc1ccc(/C=C/C(=O)c2cc(OC)c(OC)c(OC)c2)cc1F
– | Dose-dependent effect | COc1ccc(C2CC(c3cc(OC)c(OC)c(OC)c3)=NN2C)cc1[N+](=O)[O-] (centres undefined)
674 µM | – | COc1cc(C2CC(c3cc(OC)c(OC)c(OC)c3)=NN2C)ccc1O (centres undefined)
